Measurements collected from several papers.
Compare with care: the assays were run in different laboratories.
Target: Testis-specific serine/threonine-protein kinase 2 (TSSK2, Homo sapiens, UniProt Q96PF2)
One construct used (Q96PF2 1-358): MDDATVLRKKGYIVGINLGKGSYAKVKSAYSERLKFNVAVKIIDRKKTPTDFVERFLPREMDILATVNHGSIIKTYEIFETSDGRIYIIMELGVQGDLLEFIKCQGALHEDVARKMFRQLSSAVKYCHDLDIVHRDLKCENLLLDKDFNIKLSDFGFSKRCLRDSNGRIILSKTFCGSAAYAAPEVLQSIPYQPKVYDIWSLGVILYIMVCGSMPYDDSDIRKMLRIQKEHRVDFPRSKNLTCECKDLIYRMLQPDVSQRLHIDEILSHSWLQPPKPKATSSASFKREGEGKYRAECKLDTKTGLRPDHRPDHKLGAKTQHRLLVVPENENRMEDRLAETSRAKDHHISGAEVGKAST

Cc1cc(NC(=O)c2cccc3cc(-c4cccc5[nH]nc(N)c45)ccc23)ccc1F
activity vs control (enzyme activity, inhibitor; 0.1 µM): 99%

CCOc1cc(-c2nncn2C)ccc1Nc1ncc2cc(C)nc(NCC(C)(C)C)c2n1
inhibition (enzyme activity, inhibitor, FRET; 1 µM): < 15%

O=C(Nc1cnn(-c2csc(C(=O)NC3COC3)c2)c1)Nc1ccccc1Cl
remaining activity (enzyme activity, inhibitor; 5 µM): 91.5%

CN1CC(Oc2cnc(C#N)cc2-c2ccn3nc(NC(=O)C4CC4)cc3c2)C1
inhibition (enzyme activity, inhibitor; 1 µM): 0%

N#CCCc1ccc2c(c1)-c1[nH]c3ccc([N+](=O)[O-])cc3c1CC(=O)N2
remaining signal (cell-free assay; 0.5 µM): 78.7%

CCN(CC)CCNC(=O)c1c(C)[nH]c(/C=C2\C(=O)Nc3ccc(F)cc32)c1C
inhibition (enzyme activity, inhibitor; 0.3 µM): 0%

CNc1cccc2cc(C(=O)Nc3ccc(C(=O)O)cc3)c(=O)[nH]c12
inhibition (enzyme activity, inhibitor; 10 µM): 3.4%

O=C1Nc2ccc(Cl)cc2C1=Cc1cc(Cl)c(O)c(Cl)c1
remaining signal (cell-free assay; 0.5 µM): 94.4%

O=C(Nc1cnn(-c2csc(C(=O)NC3COC3)c2)c1)Nc1c(F)cccc1Cl
remaining activity (enzyme activity, inhibitor; 5 µM): 95.1%

COc1cc2ncnc(Nc3ccc(Oc4ccccc4)c(C)c3C)c2cc1OC
inhibition (enzyme activity, inhibitor; 1 µM): 3%

Cc1ccc(Nc2nccc(N(C)c3ccc4c(C)n(C)nc4c3)n2)cc1S(N)(=O)=O
inhibition (enzyme activity, inhibitor; 0.3 µM): 0%

CCCOc1ccc(OC)c(F)c1C(=O)c1ccc(C(=O)N[C@@H]2CNC[C@H]2NC(=O)c2ccc3[nH]ncc3c2)cc1
remaining activity (enzyme activity, inhibitor; 10 µM): 87%

CNC(=O)c1cc(Oc2ccc(NC(=O)Nc3ccc(Cl)c(C(F)(F)F)c3)cc2)ccn1
inhibition (enzyme activity, inhibitor; 10 µM): -1%

CC(C)(C)c1nc(-c2cccc(NS(=O)(=O)c3c(F)cccc3F)c2F)c(-c2ccnc(N)n2)s1
remaining activity (enzyme activity, inhibitor, radiometric; 1 µM): 86%
